Our source for the Activity and IC50 values is ChEMBL document CHEMBL1152591, “Design, synthesis and structure-activity relationship of 2-(3',4',5'-trimethoxybenzoyl)-benzo[b]furan derivatives as a novel class of inhibitors of tubulin polymerization” (Bioorg Med Chem, 2009).

Test [1] deals with K562. Nature of the test: Cell cycle arrest in human K562 cells assessed as accumulation at S phase at 530 nM after 24 hrs by flow cytometry. The class given is functional. The gist of the method: (§1)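 K562 leukaemia cells were cultured for 24 h with compound at one fixed concentration. DNA content per cell was measured by the standard propidium iodide procedure and flow cytometry. Proportions of cells in the sub-G0–G1 (apoptotic), G0–G1, S and G2–M peaks were compared with an untreated control.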
In general terms: A flow cytometer gives signals particle by particle.

The nature of test [2]: Inhibition of bovine tubulin polymerization. Details: species or system Bos taurus. The procedure, abridged: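 Purified bovine brain tubulin (10 μM) in glutamate buffer was preincubated with varying compound concentrations at 30 °C, then cooled to 0 °C. GTP was added and the mixture warmed to 30 °C in a recording spectrophotometer. Assembly was followed by turbidity.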

A short description of test [3]: Cytotoxicity against human Molt4/C8 cells after 2 days. To be noted: MOLT-4, 48 h.
The test system of the next test is L1210. Nature of the test: Cytotoxicity against mouse L1210 cells after 2 days. To be noted: L1210, 48 h. The class given is functional, cell-based. The gist of the method:
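Cells were incubated with the compounds at 37 °C for two days, then counted on a Coulter counter. IC50 is the concentration that inhibits cell proliferation by 50%.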

The test system of test [4] is K562. The experiment in a line: Cell cycle arrest in human K562 cells assessed as accumulation at G2 phase at 530 nM after 24 hrs by flow cytometry. The class given is functional. The gist of the method:
as §1

The next test has as its system FM3A. Nature of the test: Cytotoxicity against mouse FM3A0 cells after 2 days. The class given is functional, cell-based. To be noted: 48 h.
The test system of the next test is HeLa. The experiment in a line: Cytotoxicity against human HeLa cells after 2 days. The note with it: 48 h. It counts as functional, cell-based.
The subject of test [5] is K562. The experiment in a line: Cell cycle arrest in human K562 cells assessed as accumulation at G1 phase at 530 nM after 24 hrs by flow cytometry. It counts as functional. The gist of the method:
as §1

The test system of the next test is CCRF-CEM. Nature of the test: Cytotoxicity against human CEM cells after 2 days. It counts as functional, cell-based. The note with it: 48 h.
The next test is filed under the species Bos taurus. Nature of the test: Displacement of [3H]colchicine from bovine tubulin at 5 uM. The gist of the method:
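Reaction mixtures held 1 μM bovine brain tubulin, 5 μM [3H]colchicine and 5 μM test compound. Inhibition of radiolabelled colchicine binding to tubulin is expressed as percent inhibition.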

The test system of test [6] is K562. Nature of the test: Cell cycle arrest in human K562 cells assessed as accumulation at sub-G0/G1 phase at 530 nM after 24 hrs by flow cytometry. The class given is functional. The procedure, abridged: as §1
The test system of test [7] is K562. Nature of the test: Cell cycle arrest in human K562 cells assessed as accumulation at sub-G0/G1 phase at 1.62 µM after 24 hrs by flow cytometry.
Test [8] concerns K562. Nature of the test: Cell cycle arrest in human K562 cells assessed as accumulation at G2 phase at 1.62 µM after 24 hrs by flow cytometry.
The test system of test [9] is K562. Nature of the test: Cell cycle arrest in human K562 cells assessed as accumulation at S phase at 1.62 µM after 24 hrs by flow cytometry.
The test system of test [10] is K562. The experiment in a line: Cell cycle arrest in human K562 cells assessed as accumulation at G1 phase at 1.62 µM after 24 hrs by flow cytometry.
Test [11] deals with K562. Nature of the test: Cell cycle arrest in human K562 cells assessed as accumulation at G2 phase at 26 nM after 24 hrs by flow cytometry. It counts as functional. The procedure, abridged:
as §1

The test system of test [12] is K562. The experiment in a line: Cell cycle arrest in human K562 cells assessed as accumulation at S phase at 26 nM after 24 hrs by flow cytometry. The class given is functional. The gist of the method: as §1
Test [13] concerns K562. The experiment in a line: Cell cycle arrest in human K562 cells assessed as accumulation at sub-G0/G1 phase at 26 nM after 24 hrs by flow cytometry. It counts as functional. The procedure, abridged: as §1
The test system of test [14] is K562. Nature of the test: Cell cycle arrest in human K562 cells assessed as accumulation at G1 phase at 26 nM after 24 hrs by flow cytometry. It counts as functional. The gist of the method:
as §1

In test [15] the test system is K562. Nature of the test: Cell cycle arrest in human K562 cells assessed as accumulation at S phase at 480 nM after 24 hrs by flow cytometry. The class given is functional.
Test [16] concerns K562. Nature of the test: Cell cycle arrest in human K562 cells assessed as accumulation at G2 phase at 480 nM after 24 hrs by flow cytometry. It counts as functional.
Test [17] relates to K562. Nature of the test: Cell cycle arrest in human K562 cells assessed as accumulation at sub-G0/G1 phase at 480 nM after 24 hrs by flow cytometry. It counts as functional.
In test [18] the test system is K562. The experiment in a line: Cell cycle arrest in human K562 cells assessed as accumulation at G1 phase at 480 nM after 24 hrs by flow cytometry. It counts as functional.

By IC50 is commonly meant the midpoint of a concentration-inhibition curve. Turning to `COc1cc(C(=O)c2oc3cccc(O)c3c2C)cc(OC)c1OC`, the Activity with K562 [1] was 26.37%; with K562 [4] it was 65.12%; in the test on K562 [5], 8.52%; in the test listed under Bos taurus, 85%; in the test on K562 [6] it was 7.6%. For the same compound, the IC50 in test [2] was 570 nM; in test [3], 84 nM; in the test with L1210 it was 480 nM; in the test with FM3A, 330 nM; in the test on HeLa, 130 nM; in the test with CCRF-CEM, 100 nM.
In the case of `COc1cc(C(=O)c2oc3cc(F)ccc3c2C)cc(OC)c1OC`, the IC50 in test [2] came out at 6900 nM; in test [3], 2100 nM; in the test with L1210, 3500 nM; with FM3A it was 3700 nM; with CCRF-CEM it was 2700 nM. For the same compound, the Activity in the test on K562 [7] amounted to 44.32%; with K562 [8], 47.46%; in the test on K562 [9], 44.32%; with K562 [10], 8.23%.
Turning to `COc1ccc2c(C)c(C(=O)c3cc(OC)c(OC)c(OC)c3)oc2c1`, the IC50 in test [2] is 550 nM; in test [3], 19 nM; with L1210, 24 nM; in the test with FM3A it was 27 nM; in the test on HeLa, 3.2 nM. In addition, the Activity was 81.19% with K562 [11]; 16.62% in the test with K562 [12]; 4.9% in the test on K562 [13]; 2.19% in the test on K562 [14]; 97% in the test filed under Bos taurus.
As for `COc1cc(C(=O)c2oc3ccc(O)cc3c2C)cc(OC)c1OC`, the Activity was found to be 33.83% with K562 [15]; 47.38% with K562 [16]; 22.13% with K562 [17]; 18.79% in the test on K562 [18]; 69% in the test filed under Bos taurus. Besides, the IC50 in [2] was 1100 nM; in test [3], 240 nM; with L1210 it was 800 nM; in the test with FM3A it was 430 nM; in the test on HeLa it was 290 nM; in the test on CCRF-CEM it was 430 nM.
